The target of data set [1] is Protein cereblon/Cyclin-dependent kinase 9 (Homo sapiens, UniProt P50750+Q96SW2). The experiment in a line: Induction of CRBN-mediated CDK9 degradation in human U251 cells at 500 nM after 4 hrs […]. Format: cell-based. The settings on record: 0.5 µM. The method, boiled down: (§1)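 U251 cells grown to 70–80% confluency, exposed to 500 nM degrader or DMSO for 4 h. Harvested by trypsinization, washed in cold PBS, lysed in RIPA on ice 30 min. Lysates BCA-quantified, acetone-precipitated, TMT-labelled and analysed by MS2 quantitation.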

Data set [2] addresses Protein cereblon/Dual specificity mitogen-activated protein kinase kinase 1 (Homo sapiens, UniProt Q02750+Q96SW2). The experiment in a line: Induction of CRBN-mediated MEK1 degradation in human U251 cells at 500 nM after 4 hrs by immunoblot analysis. The settings on record: 0.5 µM. Type of data set: cell-based. (In general: A western blot detects proteins with antibodies after separation by electrophoresis.)

The target of data set [3] is Protein cereblon/G1/S-specific cyclin-D1 (Homo sapiens, UniProt P24385+Q96SW2). The data set can be described thus: Induction of CRBN-mediated CCND1 degradation in human U251 cells at 500 nM after 4 hrs by […]. Type of data set: cell-based. The settings on record: 0.5 µM. The procedure, abridged: as §1
Data set [4] has as its target Protein cereblon/Epidermal growth factor receptor (Homo sapiens, UniProt P00533+Q96SW2). The experiment in a line: Induction of CRBN-mediated EGFR degradation in human U251 cells at 500 nM after 4 hrs […]. The settings on record: 0.5 µM. Format: cell-based. The method, boiled down: as §1
For data set [5], the target named is Protein cereblon/Cyclin-dependent kinase 2 (Homo sapiens, UniProt P24941+Q96SW2). The experiment in a line: Induction of CRBN-mediated CDK2 degradation in human U251 cells at 500 nM after 4 hrs by immunoblot analysis. Type of data set: cell-based. The settings on record: 0.5 µM.
In data set [6] the target is Protein cereblon/Cyclin-dependent kinase 5 (Homo sapiens, UniProt Q00535+Q96SW2). The data set can be described thus: Induction of CRBN-mediated CDK5 degradation in human U251 cells at 500 nM after 4 hrs by […]. Format: cell-based. The settings on record: 0.5 µM. The procedure, abridged:
as §1

Data set [7] concerns the target Protein cereblon/Cyclin-dependent kinase 4 (Homo sapiens, UniProt P11802+Q96SW2). The experiment in a line: Induction of CRBN-mediated CDK4 degradation in human U251 cells after 24 hrs by immunoblot analysis. Format: cell-based.
Data set [8] concerns JeKo-1. The experiment in a line: Antiproliferative activity against human JeKo1 cells after 84 hrs by CCK8 assay. Type of data set: functional, cell-based. The procedure, abridged:
(§2)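 Suspension haematopoietic lines seeded in triplicate in 96-well plates; drug stock added immediately to the final concentrations. After 84 h culture, CCK-8 reagent added and absorbance at OD450 nm read after 2 h incubation.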
In general terms: Formazan colour is commonly taken as a measure of viable cells.

The test system of data set [9] is MCF7. The experiment in a line: Antiproliferative activity against Fat1 knockout human MCF7 cells after 6 days by alamarBlue assay. Format: functional, cell-based. The procedure, abridged: (§3)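 Parental or palbociclib-resistant MCF-7 cells (CDK6-N2 or FAT1 knockout) exposed to serial concentrations of degrader for 6 days, then viability determined.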
Data set [10] has as its system MM1.S. The experiment in a line: Antiproliferative activity against human MM1S cells after 84 hrs by CCK8 assay. Format: functional, cell-based. The method, boiled down: as §2
For data set [11], the system named is THP-1. The data set can be described thus: Antiproliferative activity against human THP1 cells after 84 hrs by CCK8 assay. Format: functional, cell-based. The procedure, abridged: as §2
The test system of data set [12] is MCF7. The experiment in a line: Antiproliferative activity against palbociclib-resistant human MCF7 cells with CDK6 gene amplification after 6 days by alamarBlue assay. Type of data set: functional, cell-based. The method, boiled down: as §3
The test system of data set [13] is HL-60. The experiment in a line: Antiproliferative activity against human HL60 cells after 84 hrs by CCK8 assay. Type of data set: functional, cell-based. The method, boiled down:
as §2

Data set [14] is described as follows: Antiproliferative activity against human Mino cells after 84 hrs by CCK8 assay. Format: functional, cell-based. The method, boiled down:
as §2

Data set [15] concerns RPMI-8226. The experiment in a line: Antiproliferative activity against human RPMI8226 cells after 84 hrs by CCK8 assay. Type of data set: functional, cell-based. The procedure, abridged: as §2
Data set [16] addresses Protein cereblon/Cyclin-dependent kinase 1 (Homo sapiens, UniProt P06493+Q96SW2). The experiment in a line: Induction of CRBN-mediated CDK1 degradation in human U251 cells at 500 nM after 4 hrs […]. Type of data set: cell-based. The settings on record: 0.5 µM. The method, boiled down: as §1
Data set [17] deals with Protein cereblon/Cyclin-dependent kinase 6 (Homo sapiens, UniProt Q00534+Q96SW2). The experiment in a line: Induction of CRBN-mediated CDK6 degradation in human U251 cells after 24 hrs by immunoblot analysis. Format: cell-based.

Calls of active or inactive are those of the source. No cut-off for these calls is given here.

Protein cereblon/Cyclin-dependent kinase 1, sequence (P06493 whole entry): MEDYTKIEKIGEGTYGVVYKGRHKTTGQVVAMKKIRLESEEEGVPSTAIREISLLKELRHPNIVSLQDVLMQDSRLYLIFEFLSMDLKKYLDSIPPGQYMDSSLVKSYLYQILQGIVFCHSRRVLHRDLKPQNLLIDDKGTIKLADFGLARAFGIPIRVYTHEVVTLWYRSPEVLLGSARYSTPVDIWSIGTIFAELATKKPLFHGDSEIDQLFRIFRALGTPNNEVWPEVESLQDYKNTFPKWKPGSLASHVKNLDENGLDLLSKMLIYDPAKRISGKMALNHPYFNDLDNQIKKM
Protein cereblon/Cyclin-dependent kinase 1, sequence (Q96SW2 whole entry): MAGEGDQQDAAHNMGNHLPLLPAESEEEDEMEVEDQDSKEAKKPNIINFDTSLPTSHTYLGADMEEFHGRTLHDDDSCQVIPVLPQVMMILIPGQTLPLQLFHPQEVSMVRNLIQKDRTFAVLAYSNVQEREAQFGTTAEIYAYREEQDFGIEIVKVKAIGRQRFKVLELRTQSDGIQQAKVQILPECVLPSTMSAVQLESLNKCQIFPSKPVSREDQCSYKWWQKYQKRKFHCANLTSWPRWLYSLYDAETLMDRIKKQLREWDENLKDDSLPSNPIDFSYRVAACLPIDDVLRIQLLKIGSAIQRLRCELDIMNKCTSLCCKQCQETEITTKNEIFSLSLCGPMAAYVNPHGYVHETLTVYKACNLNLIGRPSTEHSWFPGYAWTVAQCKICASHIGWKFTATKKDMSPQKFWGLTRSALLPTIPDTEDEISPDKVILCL
Protein cereblon/G1/S-specific cyclin-D1, sequence (P24385 whole entry): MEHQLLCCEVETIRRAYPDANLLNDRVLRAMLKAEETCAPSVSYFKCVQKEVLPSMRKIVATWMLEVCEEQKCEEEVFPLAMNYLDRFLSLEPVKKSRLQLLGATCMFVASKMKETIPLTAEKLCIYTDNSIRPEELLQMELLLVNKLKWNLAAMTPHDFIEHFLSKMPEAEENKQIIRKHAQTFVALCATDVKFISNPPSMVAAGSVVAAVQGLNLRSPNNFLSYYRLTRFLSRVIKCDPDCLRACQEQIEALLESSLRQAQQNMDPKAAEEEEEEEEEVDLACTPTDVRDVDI
Protein cereblon/G1/S-specific cyclin-D1, sequence (Q96SW2 whole entry): as the sequence (Q96SW2 whole entry) above
Protein cereblon/Dual specificity mitogen-activated protein kinase kinase 1, sequence (Q02750 whole entry): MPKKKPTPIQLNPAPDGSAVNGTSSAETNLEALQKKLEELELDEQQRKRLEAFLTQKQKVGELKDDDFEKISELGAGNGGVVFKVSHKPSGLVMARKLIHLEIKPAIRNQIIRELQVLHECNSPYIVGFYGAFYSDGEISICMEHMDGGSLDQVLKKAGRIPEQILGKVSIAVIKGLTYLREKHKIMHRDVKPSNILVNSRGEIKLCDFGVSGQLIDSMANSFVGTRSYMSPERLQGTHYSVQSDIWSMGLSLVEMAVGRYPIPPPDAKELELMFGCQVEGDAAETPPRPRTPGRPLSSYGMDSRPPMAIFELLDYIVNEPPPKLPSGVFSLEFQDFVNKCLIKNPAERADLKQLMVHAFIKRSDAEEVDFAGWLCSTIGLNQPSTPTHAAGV
Protein cereblon/Dual specificity mitogen-activated protein kinase kinase 1, sequence (Q96SW2 whole entry): as the sequence (Q96SW2 whole entry) above
Protein cereblon/Cyclin-dependent kinase 5, sequence (Q00535 whole entry): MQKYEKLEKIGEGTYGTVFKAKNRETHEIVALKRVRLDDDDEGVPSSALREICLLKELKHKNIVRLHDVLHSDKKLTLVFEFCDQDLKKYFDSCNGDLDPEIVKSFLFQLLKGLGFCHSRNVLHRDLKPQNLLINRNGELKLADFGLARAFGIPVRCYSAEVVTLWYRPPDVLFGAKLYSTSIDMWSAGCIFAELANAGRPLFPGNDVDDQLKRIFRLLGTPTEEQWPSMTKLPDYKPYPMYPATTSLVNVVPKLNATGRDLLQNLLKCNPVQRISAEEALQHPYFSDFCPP
Protein cereblon/Cyclin-dependent kinase 5, sequence (Q96SW2 whole entry): as the sequence (Q96SW2 whole entry) above
Protein cereblon/Cyclin-dependent kinase 9, sequence (P50750 whole entry): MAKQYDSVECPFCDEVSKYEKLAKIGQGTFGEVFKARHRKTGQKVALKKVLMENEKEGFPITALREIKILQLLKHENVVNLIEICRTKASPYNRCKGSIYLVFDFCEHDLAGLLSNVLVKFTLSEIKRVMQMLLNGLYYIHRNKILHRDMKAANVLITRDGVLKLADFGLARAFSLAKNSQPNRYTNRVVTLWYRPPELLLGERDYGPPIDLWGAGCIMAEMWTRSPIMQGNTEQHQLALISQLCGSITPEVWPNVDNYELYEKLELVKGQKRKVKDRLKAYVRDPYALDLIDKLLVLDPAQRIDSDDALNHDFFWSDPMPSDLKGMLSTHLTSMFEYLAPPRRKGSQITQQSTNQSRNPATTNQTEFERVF
Protein cereblon/Cyclin-dependent kinase 9, sequence (Q96SW2 whole entry): as the sequence (Q96SW2 whole entry) above
Protein cereblon/Cyclin-dependent kinase 6, sequence (Q00534 whole entry): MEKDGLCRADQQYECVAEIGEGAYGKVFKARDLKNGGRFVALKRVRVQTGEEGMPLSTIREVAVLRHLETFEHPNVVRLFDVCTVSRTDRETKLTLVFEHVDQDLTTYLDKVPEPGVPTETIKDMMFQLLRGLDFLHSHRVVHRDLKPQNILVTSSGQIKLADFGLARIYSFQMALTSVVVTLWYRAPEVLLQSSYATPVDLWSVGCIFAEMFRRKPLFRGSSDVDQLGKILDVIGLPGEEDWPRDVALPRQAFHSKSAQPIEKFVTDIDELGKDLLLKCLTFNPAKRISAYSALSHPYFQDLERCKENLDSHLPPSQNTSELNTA
Protein cereblon/Cyclin-dependent kinase 6, sequence (Q96SW2 whole entry): as the sequence (Q96SW2 whole entry) above
Protein cereblon/Epidermal growth factor receptor, sequence (P00533 whole entry): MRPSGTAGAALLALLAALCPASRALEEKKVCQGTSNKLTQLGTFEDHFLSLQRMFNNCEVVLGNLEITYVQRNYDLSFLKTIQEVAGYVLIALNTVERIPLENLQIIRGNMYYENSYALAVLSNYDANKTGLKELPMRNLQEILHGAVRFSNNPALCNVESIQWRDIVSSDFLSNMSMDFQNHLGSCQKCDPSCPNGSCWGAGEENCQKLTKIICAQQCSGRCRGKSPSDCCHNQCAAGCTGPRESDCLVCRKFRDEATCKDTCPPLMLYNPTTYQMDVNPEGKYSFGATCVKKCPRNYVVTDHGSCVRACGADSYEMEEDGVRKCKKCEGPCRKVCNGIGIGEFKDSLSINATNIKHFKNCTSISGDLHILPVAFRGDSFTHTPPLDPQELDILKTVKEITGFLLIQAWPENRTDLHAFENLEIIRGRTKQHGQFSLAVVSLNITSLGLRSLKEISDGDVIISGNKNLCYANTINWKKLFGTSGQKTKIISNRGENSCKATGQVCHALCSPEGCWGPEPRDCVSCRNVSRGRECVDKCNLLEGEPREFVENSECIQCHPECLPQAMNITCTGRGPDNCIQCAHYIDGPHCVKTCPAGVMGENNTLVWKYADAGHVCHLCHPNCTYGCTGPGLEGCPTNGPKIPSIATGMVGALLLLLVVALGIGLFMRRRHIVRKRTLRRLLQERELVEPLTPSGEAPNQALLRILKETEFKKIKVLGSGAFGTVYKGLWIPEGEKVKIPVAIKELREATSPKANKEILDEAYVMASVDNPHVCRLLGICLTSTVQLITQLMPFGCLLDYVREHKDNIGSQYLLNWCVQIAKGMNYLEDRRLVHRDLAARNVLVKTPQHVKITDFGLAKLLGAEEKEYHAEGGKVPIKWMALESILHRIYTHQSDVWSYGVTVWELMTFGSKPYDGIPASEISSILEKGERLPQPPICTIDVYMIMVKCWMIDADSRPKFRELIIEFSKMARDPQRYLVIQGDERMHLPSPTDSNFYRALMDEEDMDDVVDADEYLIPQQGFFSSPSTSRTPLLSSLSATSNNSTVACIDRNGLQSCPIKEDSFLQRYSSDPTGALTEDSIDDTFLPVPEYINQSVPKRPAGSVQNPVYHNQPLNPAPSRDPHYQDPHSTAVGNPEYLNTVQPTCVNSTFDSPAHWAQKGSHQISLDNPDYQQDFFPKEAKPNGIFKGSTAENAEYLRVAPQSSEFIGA
Protein cereblon/Epidermal growth factor receptor, sequence (Q96SW2 whole entry): as the sequence (Q96SW2 whole entry) above
Protein cereblon/Cyclin-dependent kinase 4, sequence (P11802 whole entry): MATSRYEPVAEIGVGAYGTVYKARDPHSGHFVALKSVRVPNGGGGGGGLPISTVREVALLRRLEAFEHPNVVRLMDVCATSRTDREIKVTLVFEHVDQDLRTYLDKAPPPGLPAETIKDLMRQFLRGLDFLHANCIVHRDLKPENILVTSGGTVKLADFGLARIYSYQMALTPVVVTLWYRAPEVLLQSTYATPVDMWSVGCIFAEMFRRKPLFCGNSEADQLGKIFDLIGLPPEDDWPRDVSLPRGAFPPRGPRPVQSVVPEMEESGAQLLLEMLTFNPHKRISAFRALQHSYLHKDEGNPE
Protein cereblon/Cyclin-dependent kinase 4, sequence (Q96SW2 whole entry): as the sequence (Q96SW2 whole entry) above

The DC50 is the concentration giving 50% degradation. A high value points to degradation only at high concentration. The term IC50 denotes the midpoint of a concentration-inhibition curve. High values mean a need for much substance, low ones inhibition by little substance. For `CC(=O)c1c(C)c2cnc(Nc3ccc(N4CCN(Cc5cn(CCOCCNc6cccc7c6C(=O)N(C6CCC(=O)NC6=O)C7=O)nn5)CC4)cn3)nc2n(C2CCCC2)c1=O` (configuration not stated), the Activity entry in data set [1], in data set [2], in data set [3], in data set [4], in data set [5] and in data set [6] was “Not Active” throughout. Moreover, the Activity entry in data set [16] is listed as “Not Active”. Further, the results for the DC50 in [7] and in data set [17] were 150 to 180 nM and 2.1 nM, respectively. Further, the result in data set [8], in data set [9], in [11], in data set [12], in data set [13] and in data set [15] was Active. The results for the half-maximal inhibitory concentration (IC50) in data set [10] and in data set [14] were 10 nM and 8 nM, respectively.
